The array DNA melting data of Ke et al. (doi:10.1101/2024.01.08.574731)

Legend:
[1] = folding enthalpy; higher = less favourable; fluorescence melt of hairpins on a sequencing array, two-state fit; details: sodium 0.088 M
How it was run: (§1)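 On a sequenced MiSeq flow cell, library hairpins with annealed Cy3 and quencher oligos were imaged for Cy3 fluorescence in 2.5 °C steps up to 60 °C, in 50 mM Na-HEPES pH 8.0, 25 mM NaCl. Normalisation used pre-quench Cy3 and control constructs. Bootstrapped two-state fits gave melting temperature and folding enthalpy, combined by inverse variance across four replicates and with fitted temperatures raised by 9.35 °C to match UV melts.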

[2] = melting temperature; fluorescence melt of hairpins on a sequencing array, two-state fit, raised by 9.35 °C to match UV melts; details: sodium 0.088 M
How it was run: as §1

Sequence | folding enthalpy [1] [kcal/mol] | Tm [2] [°C]
GTGGGCGGAAACGTCCGC (.((.((....)).)).) | -25.4 | 54.3
GTGGGGACGAAAGTCCAC (((..(((....)))))) | -15.4 | 61.8
GTGGGGGAAACCCCAC ((((((....)))))) | -31.9 | 68
GTGGGGGGAAACCCCTAC ((.((((....)))).)) | -17.8 | 52.2
GTGGGGGGAAACTCCCAC (((((.(....).))))) | -35.3 | 56.2
GTGGGTCGAAAGACACAC (((.(((....))).))) | -47 | 63.5
GTGGGTCGAAAGACGCAC (((.(((....))).))) | -34.3 | 63.3
GTGGGTGAAAACCCAC ((((((....)))))) | -28.1 | 67.3
GTGGGTGGAAACATCCGC (.((.((....)).)).) | -26.3 | 44.2
GTGGTACCGAAAGGTCAC (((..(((....)))))) | -18.4 | 38.4
GTGGTCCGAAAGGAGCAC (((.(((....))).))) | -34.6 | 67.6
GTGGTCGAAAGACACCAC ((((((....)))..))) | -15.6 | 42.4
GTGGTCGAAAGACCCAC ((((((....))).))) | -13.2 | 51.1
GTGGTCGAAAGACCTCAC ((((((....)))..))) | -10.7 | 38
GTGGTGCCGAAAGGCCAC (((..(((....)))))) | -12.8 | 48
GTGGTGGAAACACCAC ((((((....)))))) | -34.7 | 66.6
GTGGTGGGAAACCATCAC (((.(((....))).))) | -43.1 | 51.2
GTGGTGGGAAACCGCCAC ((((.((....)).)))) | -40.2 | 61.9
GTGGTTACGAAAGTACAC (((..(((....)))))) | -20.7 | 35.5
GTGGTTGGAAACAACTAC ((.((((....)))).)) | -24.8 | 47.8
GTGGTTGGAAACGACTAC ((.((.(....).)).)) | -25.7 | 41.8
GTGGTTGGAAACGATCAC (((.(.(....).).))) | -18 | 34.1
GTGGTTTCGAAAGAACAC (((..(((....)))))) | -15.6 | 31.3

Sequence | folding enthalpy [1] [kcal/mol] | Tm [2] [°C]
GTGTAAGAAATTACAC ((((((....)))))) | -29.2 | 46.1
GTGTAAGGAAACTCACAC ((((.((....)).)))) | -16.9 | 32.8
GTGTAAGGAAACTTGCAC (((.(((....))).))) | -31 | 45.1
GTGTACGAAAGTATACAC ((((((....)))..))) | -22 | 44.9
GTGTACGAAAGTATTCAC ((((((....)))..))) | -11.8 | 28.7
GTGTAGGGAAACTTGCAC (((.(.(....).).))) | -17.7 | 29.4
GTGTATGAAAATACAC ((((((....)))))) | -36.1 | 52.5
GTGTATGGAAACATATAC ((.((((....)))).)) | -37 | 37.8
GTGTATGGAAACGTACAC (((((.(....).))))) | -33.9 | 47.2
GTGTCACCGAAAGGTCAC (((..(((....)))))) | -20.5 | 38.2
GTGTCACGAAAGTGTCAC (((.(((....))).))) | -40.4 | 53.5
GTGTCAGGAAACCGACAC (((((.(....).))))) | -42.6 | 49.2
GTGTCCCGAAAGGGCAC (((.(((....)))))) | -26.1 | 65.2
GTGTCCCGAAAGGGTCAC (((.(((....))).))) | -30.8 | 57.9
GTGTCCGAAAGGAACAC ((((((....))).))) | -30 | 52.8
GTGTCCGAAAGGAAGCAC ((((((....)))..))) | -19.2 | 38.6
GTGTCCGAAAGGACGCAC ((((((....)))..))) | -10.4 | 57.8
GTGTCCGAAAGGAGCAC ((((((....))).))) | -23.9 | 49
GTGTCCGCGAAAGCGCAC (((..(((....)))))) | -14.1 | 40.5
GTGTCCGGAAACGGATGC (..((((....))))..) | -25.7 | 48
GTGTCGCGAAAGCGCAC (((.(((....)))))) | -18.8 | 56.6
GTGTCGTCGAAAGACCAC (((..(((....)))))) | -19.2 | 38.4
GTGTCTCGAAAGAGCCAC (((.(((....))).))) | -28.9 | 49.7

Sequence | folding enthalpy [1] [kcal/mol] | Tm [2] [°C]
GTGTCTCGAAAGAGGCAC (((.(((....))).))) | -38.5 | 61.3
GTGTCTGAAAAGACAC ((((((....)))))) | -33.7 | 61
GTGTCTGGAAACAAACAC ((((.((....)).)))) | -21.6 | 33.2
GTGTCTGGAAACGGATAC ((.((.(....).)).)) | -17.2 | 36.6
GTGTCTTCGAAAGAACAC (((..(((....)))))) | -17.2 | 32.9
GTGTGACGAAAGTCCCAC (((.(((....))).))) | -25 | 50.5
GTGTGCGAAAGCAACAC ((((((....))).))) | -30.1 | 61.3
GTGTGCGAAAGCAATCAC ((((((....)))..))) | -16.1 | 39.9
GTGTGCGAAAGCAGGCAC ((((((....)))..))) | -15.8 | 44.8
GTGTGCGAAAGCAGTCAC ((((((....)))..))) | -16.5 | 38.5
GTGTGCGAAAGCATACAC ((((((....)))..))) | -18.2 | 53.1
GTGTGCGGAAACGCACGC (.(((((....))))).) | -16.4 | 66
GTGTGTCGAAAGACGCAC (((.(((....))).))) | -37.7 | 61.4
GTGTGTGAAAACACAC ((((((....)))))) | -36.7 | 64.3
GTGTGTGGAAACACACAC (((((((....))))))) | -32.2 | 68.8
GTGTGTGGAAACACGTAC ((..(((....)))..)) | -11.8 | 38.7
GTGTGTGGAAACATACAC ((((.((....)).)))) | -39.6 | 48.6
GTGTGTGGAAACATACGC (.((.((....)).)).) | -29.4 | 47
GTGTTAGGAAACTAACGC (.(((((....))))).) | -21.8 | 47.4
GTGTTAGGAAACTAATAC ((.((((....)))).)) | -23.9 | 37.2
GTGTTATCGAAAGATCAC (((..(((....)))))) | -27.6 | 33.8
GTGTTCACGAAAGTGCAC (((..(((....)))))) | -20.7 | 42.3
GTGTTCCCGAAAGGGCAC (((..(((....)))))) | -22.4 | 46.1

Sequence | folding enthalpy [1] [kcal/mol] | Tm [2] [°C]
GTGTTCCGAAAGGACCAC (((.(((....))).))) | -38.4 | 49.7
GTGTTCGAAAGAACCAC ((((((....))).))) | -13.3 | 43.5
GTGTTCGAAAGAACTCAC ((((((....)))..))) | -13.7 | 38.1
GTGTTCGGAAACGAATGC (..((((....))))..) | -24.9 | 42.1
GTGTTCGGAAACGGACAC ((((.((....)).)))) | -44.6 | 55
GTGTTGAAAAACAC (((((....))))) | -26.3 | 49.9
GTGTTGCCGAAAGGCCAC (((..(((....)))))) | -10.3 | 57.8
GTGTTGCGAAAGCATCAC (((.(((....))).))) | -30.7 | 54
GTGTTGGCGAAAGCCCAC (((..(((....)))))) | -15.6 | 47
GTGTTGGGAAACCAACAC (((((((....))))))) | -43.1 | 63.5
GTGTTGGGAAACTAACAC (((((.(....).))))) | -36.4 | 46.7
GTGTTTCGAAAGAATCAC (((.(((....))).))) | -39.3 | 45
GTGTTTGGAAACAAATGC (..((((....))))..) | -21.7 | 34.8
GTGTTTGGAAACAGACAC ((((.((....)).)))) | -36 | 44.1
GTTAAACCGAAAGGTAAC (((..(((....)))))) | -15.2 | 29.9
GTTAAAGAAATTTAAC ((((((....)))))) | -14.3 | 29.6
GTTAAAGGAAACTTTGAC ((.((((....)))).)) | -16.7 | 33.2
GTTAACACGAAAGTGAAC (((..(((....)))))) | -9.64 | 25.3
GTTAACCGAAAGGTCAAC (((.(((....))).))) | -20.5 | 37.7
GTTAACGAAAGTTAAAAC ((((((....)))..))) | -9.6 | 30.2
GTTAACGGAAACGTTAGC (.(((((....))))).) | -21.3 | 42.9
GTTAAGCGAAAGCTAAC (((.(((....)))))) | -18.5 | 44.4
